Laboratory results taken from ChEMBL document CHEMBL4145448, “Broad activity of diphenyleneiodonium analogues against Mycobacterium tuberculosis, malaria parasites and bacterial pathogens” (Eur J Med Chem, 2018).

Legend:
Escherichia coli [1] = assay: Antibacterial activity against Escherichia coli N4149 after 18 hrs by broth microdilution method; assay type: functional; conditions: N4149, 18 h
Outline: (§1)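 Broth microdilution per CLSI in cation-adjusted Mueller-Hinton broth. 100 µL inoculum (~10^6 cfu/mL in CaMHB) mixed with 100 µL CaMHB containing compound, 0 to 128 µM. Incubated 18 h at 37 °C. MIC taken as the lowest concentration with no visible growth. Polymyxin B served as positive control. Isolates were stored at -80 °C in tryptone soy broth with 20% glycerol.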

Pseudomonas aeruginosa [2] = assay: Antibacterial activity against Pseudomonas aeruginosa QLD PSA 1 after 18 hrs by broth microdilution method; assay type: functional; conditions: QLD PSA 1, 18 h; outline: as §1
[3] = Selectivity index, ratio of CC50 for human HepG2 cells in presence of 1% FBS to MIC for Pseudomonas aeruginosa ATCC 27853; assay type: toxicity; conditions: read-out: Selectivity Index
Outline: (§2)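 Selectivity index is CC50 (1% FBS) divided by MIC. […] They then got compound at 300 to 0.14 µM (3-fold steps) for 24 h at 37 °C, 5% CO2. Resazurin (10 µM, 2 h) was read at ex/em 560/590 in duplicate wells. For MIC, CLSI broth microdilution was run in CaMHB with ~10^6 cfu/mL inoculum and 0–128 µM compound.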

[4] = Selectivity index, ratio of CC50 for human HepG2 cells in presence of 1% FBS to IC50 for drug-resistant GFP-fused Plasmodium falciparum D10; assay type: toxicity; conditions: read-out: Ratio IC50
[5] = Selectivity index, ratio of CC50 for human HepG2 cells in presence of 1% FBS to MIC for Klebsiella pneumoniae ATCC 13883; assay type: toxicity; conditions: read-out: Selectivity Index
Plasmodium falciparum [6] = assay: Growth inhibition of […] GFP-fused Plasmodium falciparum D10 after 90 hrs by ethidium bromide staining based flow cytometry; assay type: functional, organism-based; conditions: D10, 90 h
Outline: (§3)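 Parasites cultured in human O+ erythrocytes in RPMI-HEPES pH 7.4 with hypoxanthine, NaHCO3, gentamicin and 0.5% Albumax II under 1% O2/4% CO2 at 37 °C. Synchronised to rings with heparin plus sorbitol. Set up at 1% parasitaemia and 1% haematocrit with 10x compound added. Cultured 90 h to next-cycle trophozoites. Stained with 10 µg/mL ethidium bromide for 1 h, washed, parasitaemia counted by flow cytometry with GFP gating.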

[7] = Selectivity index, ratio of CC50 for human HepG2 cells in presence of 1% FBS to IC50 for Plasmodium knowlesi YH1; assay type: toxicity; conditions: read-out: Ratio IC50
[8] = Selectivity index, ratio of CC50 for human HepG2 cells in presence of 1% FBS to MIC for Escherichia coli N11281; assay type: toxicity; conditions: read-out: Selectivity Index
Klebsiella pneumoniae = assay: Antibacterial activity against Klebsiella pneumoniae ATCC 13883 after 18 hrs by broth microdilution method; assay type: functional; conditions: ATCC 13883, 18 h; outline: as §1
Acinetobacter baumannii [9] = assay: Antibacterial activity against Acinetobacter baumannii isolate 246-01-C after 18 hrs by broth microdilution method; assay type: functional; outline: as §1
Pseudomonas aeruginosa [10] = assay: Antibacterial activity against Pseudomonas aeruginosa ATCC 27853 after 18 hrs by broth microdilution method; assay type: functional; conditions: ATCC 27853, 18 h; outline: as §1
[11] = Selectivity index, ratio of CC50 for human HepG2 cells in presence of 1% FBS to MIC for Acinetobacter baumannii isolate 07AC-336; assay type: toxicity; conditions: read-out: Selectivity Index
[12] = Selectivity index, ratio of CC50 for human HepG2 cells in presence of 1% FBS to IC50 for CQ-sensitive GFP-fused Plasmodium falciparum D10; assay type: toxicity; conditions: read-out: Ratio IC50
Enterococcus faecium = assay: Antibacterial activity against vancomycin-resistant Enterococcus faecium ATCC 700221 after 18 hrs by broth microdilution method; assay type: functional; conditions: ATCC 700221, 18 h; outline: as §1
[13] = Selectivity index, ratio of CC50 for human HepG2 cells in presence of 1% FBS to MIC for Pseudomonas aeruginosa isolate 18878B klon 1; assay type: toxicity; conditions: read-out: Selectivity Index; outline: as §2
Plasmodium knowlesi [14] = assay: Growth inhibition of Plasmodium knowlesi YH1 after 50 hrs by ethidium bromide staining based flow cytometry; assay type: functional, organism-based; conditions: YH1, 50 h
Outline: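 P. knowlesi YH1 cultured in human O+ erythrocytes in RPMI-HEPES with 0.5% Albumax II under 1% O2/4% CO2. Ring-synchronised parasites set up at 1% parasitaemia and 1% haematocrit with compound. Cultured 50 h to late trophozoites of the next cycle. Stained 1 h with 10 µg/mL ethidium bromide and parasitaemia counted by flow cytometry.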

Plasmodium falciparum [15] = assay: Growth inhibition of CQ-sensitive GFP-fused Plasmodium falciparum D10 after 90 hrs by ethidium bromide staining based flow cytometry; assay type: functional, organism-based; conditions: D10, 90 h; outline: as §3
Escherichia coli [16] = assay: Antibacterial activity against Escherichia coli N11281 after 18 hrs by broth microdilution method; assay type: functional; conditions: N11281, 18 h; outline: as §1
Pseudomonas aeruginosa [17] = assay: Antibacterial activity against Pseudomonas aeruginosa isolate 18878B klon 1 after 18 hrs by broth microdilution method; assay type: functional; conditions: isolate 18878B klon 1, 18 h; outline: as §1
[18] = Selectivity index, ratio of CC50 for human HepG2 cells in presence of 1% FBS to MIC for Klebsiella pneumoniae isolate M320445; assay type: toxicity; conditions: read-out: Selectivity Index
[19] = Selectivity index, ratio of CC50 for human HepG2 cells in presence of 1% FBS to MIC for Acinetobacter baumannii isolate 246-01-C; assay type: toxicity; conditions: read-out: Selectivity Index
Pseudomonas aeruginosa [20] = assay: Antibacterial activity against Pseudomonas aeruginosa isolate 19147nm after 18 hrs by broth microdilution method; assay type: functional; outline: as §1
[21] = Selectivity index, ratio of CC50 for human HepG2 cells in presence of 1% FBS to MIC for Pseudomonas aeruginosa isolate M146201; assay type: toxicity; conditions: read-out: Selectivity Index; outline: as §2
Escherichia coli [22] = assay: Antibacterial activity against Escherichia coli N2381 after 18 hrs by broth microdilution method; assay type: functional; conditions: N2381, 18 h; outline: as §1
Acinetobacter baumannii [23] = assay: Antibacterial activity against Acinetobacter baumannii ATCC 17978 after 18 hrs by broth microdilution method; assay type: functional; conditions: ATCC 17978, 18 h; outline: as §1
Plasmodium knowlesi [24] = assay: microbe, parasite or virus in culture; conditions: YH1, 90 h
Plasmodium falciparum [25] = assay: microbe, parasite or virus in culture; conditions: CS2, 90 h
[26] = Stability in cation-adjusted Mueller-Hinton broth at 37 degC after 1 day by LC-MS analysis; assay type: physicochemical; conditions: 24 h
Outline: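 Compound was incubated under bacterial assay conditions: CaMHB, 37 °C, polypropylene microtitre wells. The species present were analysed by LCMS the next day.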

| Compound | MIC (Escherichia coli [1]) [µM] | MIC (Pseudomonas aeruginosa [2]) [µM] | selectivity ratio [3] | selectivity ratio [5] | selectivity ratio [8] | MIC (Klebsiella pneumoniae) [µM] | MIC (Acinetobacter baumannii [9]) [µM] | MIC (Pseudomonas aeruginosa [10]) [µM] | selectivity ratio [11] | selectivity ratio [12] | MIC (Enterococcus faecium) [µM] | selectivity ratio [13] | IC50 (Plasmodium falciparum [15]) [nM] | MIC (Escherichia coli [16]) [µM] | MIC (Pseudomonas aeruginosa [17]) [µM] | selectivity ratio [18] | selectivity ratio [19] | MIC (Pseudomonas aeruginosa [20]) [µM] | selectivity ratio [21] | MIC (Escherichia coli [22]) [µM] | other results |
| --- | --- | --- | --- | --- | --- | --- | --- | --- | --- | --- | --- | --- | --- | --- | --- | --- | --- | --- | --- | --- | --- |
| N#Cc1ccc2c(c1)-c1ccccc1[I+]2 | > 71 | 18 | 0.32 | 0.63 | 0.32 | 35 | 18 | 71 | 0.32 | 531 | 1.1 | 2.5 | 40 | 71 | 8.8 | 0.32 | 0.13 | 4.4 | 2.5 | 71 | selectivity ratio [4]: 256; IC50 (Plasmodium falciparum [6]): 90 nM; selectivity ratio [7]: 232; IC50 (Plasmodium knowlesi [14]): 110 nM; MIC (Acinetobacter baumannii [23]): 4.4 µM |
| Clc1cccc2c1-c1ccccc1[I+]2 | 0.54 | 0.54 | < 2.4 | 0.15 | 0.31 | 4.3 | < 0.27 | < 0.27 | < 2.4 | 13 | < 0.27 | < 2.4 | 50 | 2.2 | < 0.27 | 0.08 | < 2.4 | < 0.27 | 1.2 | 0.54 | selectivity ratio [4]: 8.9; IC50 (Plasmodium falciparum [6]): 70 nM; selectivity ratio [7]: 8.5; IC50 (Plasmodium knowlesi [14]): 80 nM; MIC (Acinetobacter baumannii [23]): < 0.27 µM |
| c1ccc2c(c1)[I+]c1ccccc1-2 | 37 | 9.3 | 0.39 | 0.78 | 0.78 | 37 | 4.7 | 75 | 1.6 | 221 | 4.7 | 6.3 | 130 | 37 | 4.7 | 0.78 | 6.3 | 2.3 | 3.1 | 37 | IC50 (Plasmodium knowlesi [24]): 740 nM; IC50 (Plasmodium falciparum [25]): 40 nM; MIC (Acinetobacter baumannii [23]): 2.3 µM |
| Cc1ccc2c(c1)[I+]c1ccccc1-2.O=S(=O)([O-])C(F)(F)F | 72 | > 72 | 0.05 | 0.05 | 0.11 | 72 | 18 | 72 | 0.21 | 15.8 | 4.5 | 0.81 | 230 | 36 | 4.5 | 0.11 | 0.21 | 4.5 | 0.11 | 72 | Stability [26]: Stable; MIC (Acinetobacter baumannii [23]): 4.5 µM |
| Fc1cccc2c1-c1ccccc1[I+]2 | 1.1 | 4.5 | 2.1 | 1 | 1 | 4.5 | < 0.28 | 2.2 | 4.1 | 96 | 0.56 | < 16 | 50 | 4.5 | < 0.28 | 0.51 | < 16 | < 0.28 | 4.1 | 1.1 | selectivity ratio [4]: 61; IC50 (Plasmodium falciparum [6]): 80 nM; selectivity ratio [7]: 59; IC50 (Plasmodium knowlesi [14]): 80 nM; MIC (Acinetobacter baumannii [23]): 0.56 µM |
